UPR CHOP act = activators of apoptotic CHOP UPR arm, primary screen, cell-based, CHO-CHOP luciferase reporter, luminescence, uHTS. 330,000 compounds, 0.34% hits. AID 449763, 2010. activation, % at 10 µM. UPR activation; percent of tunicamycin response over DMSO baseline;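 active = at 10 µM dose, activation of 40% or more, normalized to positive control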
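System: CHO-CHOP luciferase reporter cell line | Buffer or medium: F12 medium containing 10% fetal bovine serum | Doses: One dose, 10 µM in 0.5% DMSO | Times: 6 h compound exposure at 37 °C after overnight seeding | Signal: Luciferase luminescence | Read-out: % activation vs tunicamycin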
Gli-Sufu block = Gli-Sufu pathway antagonists, primary screen, luciferase luminescence, Sufu-KO-LIGHT cells, uHTS; Sufu-KO-LIGHT fibroblasts, Gli luciferase reporter luminescence; inhibition, % at 5 µM; 340,000 compounds, 0.74% hits; AID 588413, 2011;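 active = inhibition above about 55%, limit read from the data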
UPR XBP1 act = activators of adaptive XBP1 UPR arm, primary screen, cell-based, CHO-XBP1 luciferase reporter, luminescence, uHTS; activation, % at 20 µM; IRE1-XBP1 UPR activation; percent of tunicamycin response, DMSO as zero; 330,000 compounds, 0.33% hits;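 active = versus positive control, 20 µM dose yields 30% or more activation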
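Test system: CHO-XBP1 luciferase reporter cells | Buffer or medium: Serum-containing F12 medium, 10% FBS | Schedule: 6 h compound exposure at 37 °C, 5% CO2 | Detection: Steady-Glo luciferase glow luminescence, 10 min after reagent addition | Read-out basis: Activation, % of tunicamycin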
Jurkat NFkB inh = inhibitors of induced NF-kB luciferase reporter, primary screen, TCR NF-kB activation inhibitor project, cell-based, luminescence, uHTS; inhibition, % at 4 µM; 330,000 compounds, 0.53% hits; Jurkat, PMA/ionomycin-induced NF-kB luciferase reporter; AID 435003, 2010; in the data active = inhibition above about 50%
CHOP inh = inhibitors of CHOP promoter induction, primary screen, cell-based, unfolded protein response, luciferase reporter | CHO-K1 CHOP-promoter luciferase, tunicamycin-induced, 15-18 h | inhibition, % at 10 µM | 220,000 compounds, 3.8% hits | AID 2732, 2010;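 active = compounds that reduced the stress-induced luciferase reporter signal by more than about 70% of percent inhibition, limit read from the data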
697 NFkB inh = inhibitors of PMA/ionomycin-induced NF-kB reporter, 697 cells, primary screen, B-cell NF-kB inhibitor project, cell-based, luminescence, uHTS; 330,000 compounds, 0.33% hits; 697 B-cell NF-kB luciferase reporter, 16 h; inhibition, % at 4 µM; in the data active = inhibition above about 35%
Jurkat NFkB conf = PMA/ionomycin-induced NF-kB reporter inhibitors, Jurkat retest, confirmation, T-cell NF-kB inhibitor project, cell-based, luminescence, single concentration | inhibition, % at 4 µM | 2,700 compounds, 27% hits | shares compounds with Jurkat NFkB inh | Jurkat NF-kB luciferase, 16 h | AID 435020, 2010;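 active = inhibition reaching about 45% at 4 µM in either replicate, limit read from the data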
UPR CHOP confirm = activators of apoptotic CHOP UPR arm, confirmation, cell-based, CHO-CHOP luciferase reporter, single concentration. shares compounds with UPR CHOP act. CHO-CHOP cells, CHOP-luciferase reporter luminescence; percent of tunicamycin response, DMSO as zero. activation, % at 10 µM. 1,000 compounds, 64% hits; in the data active = activation above about 33%
UPR XBP1 confirm = IRE1-XBP1 UPR arm activators, confirmation, cell-based, CHO-XBP1 luciferase reporter, luminescence, single concentration. shares compounds with UPR XBP1 act. activation, % at 20 µM. 1,000 compounds, 63% hits;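 active = reporter signal at least 30% of the positive control's activation in two or more of four replicate wells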
A number is an active result. In the library only some 3.9% were active in any assay of this set; here they are far more common.

COc1cc(/C=C/c2ccc3cccc(O)c3n2)cc(OC)c1OC was read as UPR CHOP act 339, Gli-Sufu block inactive, UPR XBP1 act 77, Jurkat NFkB inh 97, 697 NFkB inh inactive, Jurkat NFkB conf inactive and UPR XBP1 confirm inactive.
`C[C@]12CCC3C(CC[C@H]4CCCC[C@]34C)C1CC[C@@]2(O)CNCCO` (stereo partly drawn) gave UPR CHOP act inactive, Gli-Sufu block inactive, UPR XBP1 act 33, Jurkat NFkB inh 56, 697 NFkB inh inactive, Jurkat NFkB conf inactive and UPR XBP1 confirm inactive.
Screening Cc1nc(Sc2nnnn2C)c2c3c(sc2n1)CCC3 returned UPR CHOP act inactive, Gli-Sufu block inactive, UPR XBP1 act 37, Jurkat NFkB inh 64, CHOP inh inactive, 697 NFkB inh inactive, Jurkat NFkB conf 53 and UPR XBP1 confirm inactive.
For O=C(O)[C@@H]1C[C@@H](C(=O)O)N1 the results were CHOP inh inactive.
For COc1ccc(CN2CCN(C(=O)c3ccccc3C(=O)c3ccccc3)CC2)cc1OC the results were Gli-Sufu block inactive.
For CCNC(=O)N1CCCC(C(=O)c2ccc(C(F)(F)F)cc2)C1 (stereo not drawn) the results were UPR CHOP act inactive, Gli-Sufu block inactive, UPR XBP1 act inactive, Jurkat NFkB inh inactive and 697 NFkB inh inactive.
For COC(=O)c1c(NC(=O)CC2Sc3ccc(C(F)(F)F)cc3NC2=O)sc(C)c1C (stereo not drawn) the results were UPR CHOP act inactive, Gli-Sufu block inactive, UPR XBP1 act inactive, Jurkat NFkB inh inactive, CHOP inh inactive and 697 NFkB inh inactive.
O=C(Cn1ncc(Cl)c(Cl)c1=O)NC1CCCCC1 was read as UPR CHOP act inactive, Gli-Sufu block inactive, UPR XBP1 act inactive, Jurkat NFkB inh inactive and 697 NFkB inh inactive.
CCn1c2ccccc2c2cc(Nc3cc(C)nc4ncnn34)ccc21 was read as UPR CHOP act inactive, Gli-Sufu block 62, UPR XBP1 act 36, Jurkat NFkB inh 65, 697 NFkB inh inactive, Jurkat NFkB conf 49 and UPR XBP1 confirm inactive.
Screening Cc1cc(N2CCN(C)CC2)ccc1NC(=O)c1c2c(nc3ccccc13)CCN(Cc1ccccc1)C2 returned UPR CHOP act inactive, Gli-Sufu block inactive, UPR XBP1 act 42, Jurkat NFkB inh 77, CHOP inh inactive, 697 NFkB inh inactive, Jurkat NFkB conf inactive and UPR XBP1 confirm inactive.
`Cc1ccc(-c2cc(C(F)F)n3ncc(C(=O)N4CCc5ccccc54)c3n2)cc1` gave UPR CHOP act inactive, Gli-Sufu block inactive, UPR XBP1 act 47, Jurkat NFkB inh 61, CHOP inh inactive, 697 NFkB inh inactive, Jurkat NFkB conf 47 and UPR XBP1 confirm 126.
`Cc1ccc(C(=O)NNC(=O)c2cc(C)nc3ccccc23)cc1` gave UPR CHOP act inactive, Gli-Sufu block inactive, UPR XBP1 act inactive, Jurkat NFkB inh inactive and 697 NFkB inh inactive.
For N#Cc1ccccc1Cn1c(=O)n(CCCC(=O)NCc2ccc3c(c2)OCO3)c(=O)c2ccccc21 the results were UPR CHOP act inactive, Gli-Sufu block inactive, UPR XBP1 act inactive, Jurkat NFkB inh inactive, CHOP inh inactive and 697 NFkB inh inactive.
Screening CCCN1C(C)C(C(=O)OCC)=CN(Cc2ccc(Br)cc2)S1(=O)=O (stereo not drawn) returned UPR CHOP act inactive, Gli-Sufu block inactive, UPR XBP1 act inactive and 697 NFkB inh inactive.
Screening COc1ccc(-c2coc3cc4oc(=O)c5ccccc5c4cc23)cc1F returned UPR CHOP act inactive, Gli-Sufu block inactive, UPR XBP1 act 64, Jurkat NFkB inh 73, CHOP inh inactive, 697 NFkB inh inactive, Jurkat NFkB conf inactive and UPR XBP1 confirm inactive.
For O=Cc1cc2ccccc2nc1SCc1ccc(Cl)c(Cl)c1 the results were UPR CHOP act inactive, Gli-Sufu block inactive, UPR XBP1 act 34, Jurkat NFkB inh 57, CHOP inh inactive, 697 NFkB inh inactive, Jurkat NFkB conf inactive and UPR XBP1 confirm 39.
For CCCCCCCCCCn1c2c(c(=N)c3c1CCC3)CCC2 the results were UPR CHOP act 77, Gli-Sufu block 92, UPR XBP1 act 47, Jurkat NFkB inh 82, CHOP inh 104, 697 NFkB inh inactive, Jurkat NFkB conf 75, UPR CHOP confirm 70 and UPR XBP1 confirm 44.
For COc1ccc(C2c3ccc4ccccc4c3Oc3ncn(CCCN(C)C)c(=N)c32)cc1 (stereo not drawn) the results were UPR CHOP act 76, Gli-Sufu block inactive, UPR XBP1 act 55, Jurkat NFkB inh 52, 697 NFkB inh inactive, Jurkat NFkB conf inactive, UPR CHOP confirm 37 and UPR XBP1 confirm 60.
For CCOC(=O)C1=C(C)Nc2ccccc2N/C1=N\S(=O)(=O)c1ccccc1 the results were UPR CHOP act inactive, Gli-Sufu block inactive, UPR XBP1 act inactive, Jurkat NFkB inh inactive and 697 NFkB inh inactive.
CN(C)CC(CCC(CN(C)C)C(O)(c1ccccc1)c1ccccc1)C(O)(c1ccccc1)c1ccccc1 (stereo not drawn) was read as UPR CHOP act 77, Gli-Sufu block inactive, UPR XBP1 act 35, Jurkat NFkB inh 65, 697 NFkB inh inactive, Jurkat NFkB conf inactive, UPR CHOP confirm 84 and UPR XBP1 confirm 43.

Bioassay records deposited in PubChem BioAssay by several laboratories.
